From ChEMBL document CHEMBL2146366, “Discovery of microsomal triglyceride transfer protein (MTP) inhibitors with potential for decreased active metabolite load compared to dirlotapide” (Bioorg Med Chem Lett, 2011)
Activity calls are given as the source filed them. The rule behind the calls is not given here.

Key:
Rattus norvegicus [1] = assay: Antiobesity activity in high fat diet-induced obese Sprague-Dawley rat assessed as reduction of food intake at 100 mg/kg, po administered daily for 3 days relative to dirlotapide; type: functional; parameters: scale not given: the % may be the effect or the level left
Method in brief: (§1)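 Male Sprague–Dawley rats (~300 g, n = 5 per group) were acclimatized for seven days to a high-fat diet (45% kcal from fat). They received three consecutive daily oral gavage doses 1.5 h before the dark cycle. Vehicle was SEDDS:H2O 10:90, with SEDDS made of Miglyol 812 10%, triacetin 30%, polysorbate 80 20% and Capmul MCM 30%. Food intake was recorded during dosing, and liver TG was measured afterwards, both against vehicle.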

Rattus norvegicus [2] = assay: Antiobesity activity in high fat diet-induced obese Sprague-Dawley rat assessed as reduction of food intake at 10 mg/kg, po administered with 25% SDD formulation daily for 3 days relative to control; type: functional; parameters: scale not given: the % may be the effect or the level left
Method in brief: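 Three-day oral dosing study in male Sprague–Dawley rats (~300 g, n = 5 per group) fed a high-fat diet (45% kcal from fat). Animals received daily gavage doses 1.5 h before the dark cycle. Compound was given as a spray-dried dispersion made by spray drying compound with hydroxypropylmethylcellulose acetate succinate. Food intake was recorded during dosing and liver TG measured afterwards, both against vehicle.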

[3] = AUC in high fat diet-induced obese Sprague-Dawley rat at 3 mg/kg, po qd for 7 days; type: ADME, organism-based; parameters: dose 3 mg/kg, route oral; conditions: plasma
Method in brief: (§2)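 Seven-day rat study: once-daily oral dosing at 3, 10 or 30 mg/kg, with 1, 3 and 100 mg/kg also used for one series. Compounds were given as spray-dried dispersions in hydroxypropylmethylcellulose acetate succinate. Food intake, body weight, liver TG and serum ALT were measured against vehicle. Systemic exposure was reported as AUC (ng h/mL). Significance versus vehicle was set at P ≤ 0.05.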

Rattus norvegicus [4] = assay: Antiobesity activity in high fat diet-induced obese Sprague-Dawley rat assessed as reduction of food intake at 10 mg/kg, po qd for 7 days relative to control; type: functional; parameters: scale not given: the % may be the effect or the level left; method in brief: as §2
[5] = Fraction unbound in human HepG2 cells by equilibrium dialysis; type: ADME, cell-based
Method in brief: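 Protein binding was measured by equilibrium dialysis under the conditions of the apoB secretion assay in human HepG2 cells, to give unbound fraction.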

Canis familiaris [6] = assay: Drug metabolism in beagle dog assessed as formation of 2-(4'-tert-butylbiphenyl-2-ylcarboxamido)-N-(2-(methylamino)-2-oxo-1-phenylethyl)quinoline-6-carboxamide at 2.5 mg/kg, po administered as single dose; type: ADME, organism-based, Canis lupus familiaris; parameters: dose 2.5 mg/kg, route oral; conditions: in vivo
Rattus norvegicus [7] = assay: Antiobesity activity in high fat diet-induced obese Sprague-Dawley rat assessed as reduction in body weight at 10 mg/kg, po administered with 25% SDD formulation daily for 3 days relative to control; type: functional; parameters: scale not given: the % may be the effect or the level left
Canis familiaris [8] = assay: Drug metabolism in beagle dog assessed as formation of 2-(2'-(6-(2-((4-fluorobenzyl)(methyl)amino)-2-oxo-1-phenylethylcarbamoyl)quinolin-2-ylcarbamoyl)biphenyl-4-yl)-2-methylpropanoic acid at 2.5 mg/kg, po administered as single dose; type: ADME, organism-based, Canis lupus familiaris; parameters: dose 2.5 mg/kg, route oral; conditions: in vivo
Rattus norvegicus [9] = assay: Antiobesity activity in high fat diet-induced obese Sprague-Dawley rat assessed as reduction of food intake at 1 mg/kg, po administered daily for 3 days relative to control; type: functional; parameters: scale not given: the % may be the effect or the level left; method in brief: as §1
[10] = Oral bioavailability in beagle dog at 2.5 mg/kg; type: ADME, organism-based, Canis lupus familiaris; conditions: in vivo
Rattus norvegicus [11] = assay: Antiobesity activity in high fat diet-induced obese Sprague-Dawley rat assessed as triglyceride accumulation in liver at 3 mg/kg, po administered daily for 3 days relative to control; type: functional, organism-based; parameters: dose 3 mg/kg; method in brief: as §1
Rattus norvegicus [12] = assay: Antiobesity activity in po dosed high fat diet-induced obese Sprague-Dawley rat assessed as reduction of body weight administered daily for 3 days; type: functional; conditions: 72 h, read-out: MED
Rattus norvegicus [13] = assay: Drug metabolism in rat assessed as formation of N-(2-((4-fluorobenzyl)(methyl)amino)-2-oxo-1-phenylethyl)-2-(4'-(1-hydroxy-2-methylpropan-2-yl)biphenyl-2-ylcarboxamido)quinoline-6-carboxamide at 30 mg/kg, po administered as single dose; type: ADME, organism-based; parameters: dose 30 mg/kg, route oral; conditions: in vivo
Rattus norvegicus [14] = assay: Toxicity in high fat diet-induced obese Sprague-Dawley rat assessed as change in serum ALT level at 3 mg/kg, po qd for 7 days relative to control; type: organism-based; parameters: dose 3 mg/kg, route oral; conditions: in vivo, 168 h
Method in brief: (§3)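 Seven-day study in high-fat-diet rats. Compound was given once daily by mouth as a spray-dried dispersion, with vehicle controls. Serum ALT was measured alongside food intake, body weight, liver TG and systemic exposure (AUC). ALT is expressed as % change versus vehicle, with significance set at P ≤ 0.05.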

Rattus norvegicus [15] = assay: Antiobesity activity in high fat diet-induced obese Sprague-Dawley rat assessed as reduction in body weight at 1 mg/kg, po administered daily for 3 days relative to control; type: functional; parameters: scale not given: the % may be the effect or the level left
Rattus norvegicus [16] = assay: Toxicity in high fat diet-induced obese Sprague-Dawley rat assessed as change in serum ALT level at 10 mg/kg, po qd for 7 days relative to control; type: organism-based; parameters: dose 10 mg/kg, route oral; conditions: in vivo, 168 h; method in brief: as §3
Rattus norvegicus [17] = assay: Antiobesity activity in high fat diet-induced obese Sprague-Dawley rat assessed as reduction of body weight at 3 mg/kg, po qd for 7 days relative to control; type: functional; parameters: scale not given: the % may be the effect or the level left; method in brief: as §2
Rattus norvegicus [18] = assay: Antiobesity activity in high fat diet-induced obese Sprague-Dawley rat assessed as reduction in body weight at 30 mg/kg, po administered daily for 3 days relative to control; type: functional; parameters: scale not given: the % may be the effect or the level left
Rattus norvegicus [19] = assay: Antiobesity activity in high fat diet-induced obese Sprague-Dawley rat assessed as reduction of food intake at 3 mg/kg, po qd for 7 days relative to control; type: functional; parameters: scale not given: the % may be the effect or the level left; method in brief: as §2
Canis familiaris [20] = assay: Drug metabolism in beagle dog assessed as formation of N-(2-((4-fluorobenzyl)(methyl)amino)-2-oxo-1-phenylethyl)-2-(4'-(1-hydroxy-2-methylpropan-2-yl)biphenyl-2-ylcarboxamido)quinoline-6-carboxamide at 2.5 mg/kg, po administered as single dose; type: ADME, organism-based, Canis lupus familiaris; parameters: dose 2.5 mg/kg, route oral; conditions: in vivo
Rattus norvegicus [21] = assay: Antiobesity activity in high fat diet-induced obese Sprague-Dawley rat assessed as reduction of triglyceride accumulation in liver at 10 mg/kg, po qd for 7 days relative to control; type: functional; parameters: scale not given: the % may be the effect or the level left; method in brief: as §2
Rattus norvegicus [22] = assay: Antiobesity activity in high fat diet-induced obese Sprague-Dawley rat assessed as reduction of food intake at 30 mg/kg, po administered daily for 3 days relative to dirlotapide; type: functional; parameters: scale not given: the % may be the effect or the level left; method in brief: as §1
Rattus norvegicus [23] = assay: Antiobesity activity in high fat diet-induced obese Sprague-Dawley rat assessed as reduction of food intake at 1 mg/kg, po administered daily for 3 days relative to dirlotapide; type: functional; parameters: scale not given: the % may be the effect or the level left; method in brief: as §1

Compound: CN(Cc1ccc(F)cc1)C(=O)[C@@H](NC(=O)c1ccc2nc(NC(=O)c3ccccc3-c3ccc(C(C)(C)C)cc3)ccc2c1)c1ccccc1
- Activity (Rattus norvegicus [1]): 35%
- Activity (Rattus norvegicus [2]): 33%
- AUC at 168 h [3]: 12 ng·h/mL
- Activity (Rattus norvegicus [4]): 51%
- fraction unbound [5]: 0.00063
- Drug metabolism (Canis familiaris [6]): Active
- Activity (Rattus norvegicus [7]): 96%
- Drug metabolism (Canis familiaris [8]): Active
- Activity (Rattus norvegicus [9]): 12%
- bioavailability [10]: < 3%
- Activity (Rattus norvegicus [11]): inactive
- minimal effective dose (Rattus norvegicus [12]): 3 mg/kg
- Drug metabolism (Rattus norvegicus [13]): Active
- Activity (Rattus norvegicus [14]): 168%
- Activity (Rattus norvegicus [15]): 32%
- Activity (Rattus norvegicus [16]): 143%
- Activity (Rattus norvegicus [17]): 85%
- Activity (Rattus norvegicus [18]): 89%
- Activity (Rattus norvegicus [19]): 25%
- Drug metabolism (Canis familiaris [20]): Active
- Activity (Rattus norvegicus [21]): 219%
- Activity (Rattus norvegicus [22]): 37%
- Activity (Rattus norvegicus [23]): 5%
